Sampled rows, rich in hits. Any-hit rate of the full collection: about 2.3%.
LMPTP block = LMPTP phosphatase inhibitors, primary screen, biochemical, fluorescence intensity, uHTS | recombinant LMPTP-A, OMFP fluorogenic substrate | inhibition, % at 20 µM | hit rate 0.22% among 360,000;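 active = compounds that cut the enzyme signal by at least half of the control window in the single-dose screen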
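Test system: LMPTP-A phosphatase enzyme. Amount: LMPTP-A at 0.625 nM final in the reaction. Reagent: OMFP substrate, 400 µM final. Times: 50 min at room temperature. Signal: endpoint fluorescence intensity from OMFP dephosphorylation. Read-out basis: % inhibition. Benchmarks: no-enzyme and uninhibited controls.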
DNMT1 block = human DNMT1 methyltransferase inhibitors, primary screen, biochemical, molecular beacon, fluorescence, HinP1I cleavage, uHTS | hit rate 0.83% among 360,000 | inhibition (reported as % activation of signal), % at 10 µM | DNA (cytosine-5)-methyltransferase 1 (Homo sapiens), P26358; in the data active = inhibition above about 50%
Target sequence (P26358 504-1616 limits assumed): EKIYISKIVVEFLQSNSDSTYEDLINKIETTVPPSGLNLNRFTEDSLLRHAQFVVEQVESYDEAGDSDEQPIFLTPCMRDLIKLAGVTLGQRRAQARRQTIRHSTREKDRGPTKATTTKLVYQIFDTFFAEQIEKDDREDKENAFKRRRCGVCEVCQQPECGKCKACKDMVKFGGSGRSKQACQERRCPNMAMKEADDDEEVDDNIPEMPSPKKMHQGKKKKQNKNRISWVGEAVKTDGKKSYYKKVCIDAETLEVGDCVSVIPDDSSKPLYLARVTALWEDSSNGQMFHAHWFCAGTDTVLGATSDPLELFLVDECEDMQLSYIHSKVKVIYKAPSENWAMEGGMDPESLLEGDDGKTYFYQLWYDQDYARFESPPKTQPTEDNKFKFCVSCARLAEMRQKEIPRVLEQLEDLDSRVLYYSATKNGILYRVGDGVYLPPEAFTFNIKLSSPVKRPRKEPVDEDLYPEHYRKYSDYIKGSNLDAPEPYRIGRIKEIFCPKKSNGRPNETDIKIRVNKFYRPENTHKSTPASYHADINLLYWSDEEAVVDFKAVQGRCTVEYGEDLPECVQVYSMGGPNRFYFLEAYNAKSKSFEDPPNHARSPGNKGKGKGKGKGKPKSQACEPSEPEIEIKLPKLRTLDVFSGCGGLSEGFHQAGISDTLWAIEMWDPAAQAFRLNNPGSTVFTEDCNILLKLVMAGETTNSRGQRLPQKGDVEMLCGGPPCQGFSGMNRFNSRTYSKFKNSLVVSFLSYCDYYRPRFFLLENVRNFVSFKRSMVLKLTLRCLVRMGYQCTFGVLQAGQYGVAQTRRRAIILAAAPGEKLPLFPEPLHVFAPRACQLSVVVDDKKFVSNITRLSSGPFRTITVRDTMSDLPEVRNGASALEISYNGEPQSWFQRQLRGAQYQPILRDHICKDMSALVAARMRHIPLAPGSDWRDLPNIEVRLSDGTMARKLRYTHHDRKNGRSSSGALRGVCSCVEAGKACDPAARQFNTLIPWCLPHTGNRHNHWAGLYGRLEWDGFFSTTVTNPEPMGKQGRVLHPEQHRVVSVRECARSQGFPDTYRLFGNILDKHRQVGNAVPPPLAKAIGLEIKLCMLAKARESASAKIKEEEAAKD
Rpn11 block = Rpn11 (PSMD14) deubiquitinase inhibitors, primary screen, biochemical, fluorescence polarization, uHTS | 26S proteasome non-ATPase regulatory subunit 14 (Homo sapiens), O00487 | human 26S proteasome, Ub4-pepOG fluorescence polarization; 20S core pre-blocked with epoxomicin | inhibition, % at 20 µM | hit rate 0.59% among 360,000;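 active = inhibition at 20 µM, scaled to each plate's controls, above about 33%, limit read from the data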
Scp1 inh = Scp-1 phosphatase inhibitors, primary screen, biochemical, colorimetric, uHTS; Carboxy-terminal domain RNA polymerase II polypeptide A small phosphatase 1 (Homo …; Recombinant Scp1, phosphopeptide, malachite green phosphate absorbance; inhibition, % at 20 µM; hit rate 0.88% among 340,000;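 active = inhibition above about 50% at 20 µM, limit read from the data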
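Test system: SCP-1 phosphatase catalytic domain, residues 76-261; measured by: colorimetric phosphate reagent with accelerator and stabiliser, absorbance at 630 nm; timing: enzyme reaction 45 min at room temperature, colour 5 min, stabilisation 30 min; also added: Phosphorylated 17-residue peptide substrate; compound dosing: one concentration, 20 µM, with 1.0% DMSO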
SUMO1-SIM PPI = modulators of SUMO1 protein-protein interactions, primary screen, biochemical, uHTS; Small ubiquitin-related modifier 1 (Homo sapiens), P63165; SUMO1 binding to a labelled peptide, TR-FRET, 1 h; inhibition, % at 20 µM; hit rate 0.33% among 360,000; in the data active = inhibition above about 37%
STEP inh = STEP phosphatase inhibitors, primary screen, biochemical, fluorescence intensity, uHTS; Tyrosine-protein phosphatase non-receptor type 5 (Homo sapiens), P54829; AID 588621, 2011; inhibition, % at 20 µM; recombinant STEP, OMFP fluorogenic substrate; hit rate 0.25% among 360,000;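 active = inhibition at 20 µM, scaled per plate between control wells, above about 37%, limit read from the data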
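medium = Bis-Tris buffer pH 6.0, 2.5 mM DTT, 0.005% Tween 20 | test system = STEP (striatal-enriched tyrosine phosphatase) enzyme, cell-free | measure = normalized % inhibition | compound dosing = 20 µM, 1% DMSO | also added = 25 µM OMFP | schedule = reaction 20 min, ambient temperature | measured by = fluorescence read at 480 nm ex / 540 nm em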
DNMT1 interf DR = spectral interference with molecular beacon fluorescence, dose response, artefact control for DNMT1 inhibitor project, biochemical, fluorescent molecular beacon | shares compounds with DNMT1 block | spectral interference counter-screen | IC50, µM | 200 tested, under 10 active | AID 602382, 2012; call rule not given here
DNMT1 confirm = DNMT1 methyltransferase inhibitor retest, confirmation, biochemical, molecular beacon, fluorescence, single concentration; shares compounds with DNMT1 block; DNMT1 molecular beacon HinP1I cleavage; inhibition, % at 10 µM; hit rate 8% among 2,300; AID 602385, 2012;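 active = average inhibition of at least 30% in the single-concentration confirmation test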
DNMT1 interf = counter-screen for DNMT1 inhibitors: spectral interference; activation (fluorescence interference), % at 10 µM; hit rate 1% among 2,300; DNMT1 molecular beacon spectral interference counterscreen, fluorescence 485/520; shares compounds with DNMT1 block;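 active = activation of at least 30% at 10 µM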;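 note: DNMT1 catalytic domain with a HinP1I cleavage step and a FAM/dabcyl DNA beacon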
Large screens that a line does not name were inactive (follow-up assays come after a bar, where shown).

COc1ccc(C2NCCc3c2[nH]c2ccccc32)cc1COc1ccc(F)cc1 (stereo unspecified)	none
CCn1c(SCC(=O)NC(=O)NCc2ccco2)nc2sc(C)c(C)c2c1=O	DNMT1 block 77.9, SUMO1-SIM PPI 50.4 | DNMT1 confirm inactive | DNMT1 interf inactive
CCS(=O)(=O)N1Cc2ccccc2CC1C(=O)N1CCN(c2cccc(C)c2C)CC1 (stereo unspecified)	DNMT1 block 64.8 | DNMT1 confirm inactive | DNMT1 interf inactive
Cc1ccccc1CC(=O)NCCN1CCCCC1	DNMT1 block 80 | DNMT1 confirm inactive | DNMT1 interf inactive
CC(=S)/C=C1\Sc2ccccc2N1C	none
CC1=Nc2ccccc2/C1=C/c1nc(-c2ccc(C)s2)oc1O	none (not shown: Rpn11 block)
CCCCN(C)CCn1c(=S)[nH]c2ncccc2c1=O	DNMT1 block 94 | DNMT1 confirm inactive | DNMT1 interf inactive
O=C1C=C(Nc2cccnc2)c2ccccc2C1=O	none
CC1=C(C(=O)O)N2C(=O)C(NC(=O)c3ccccc3Cl)C2SC1 (stereo unspecified)	none
COc1ccc2c3c(cccc13)N(C)N=C2C	DNMT1 block 93 | DNMT1 confirm inactive | DNMT1 interf inactive
CCOC(=O)C1=C(c2ccccc2)N=c2s/c(=C\c3ccco3)c(=O)n2C1c1cccs1 (stereo unspecified)	DNMT1 block 58 | DNMT1 confirm inactive | DNMT1 interf inactive
COc1ccc(Cc2n[nH]c(=O)c3ccccc23)cc1OC	none
Cc1cc(N2CCN(C(C(=O)NC3CCCC3)c3ccc(F)cc3)CC2)c2ccccc2n1 (stereo unspecified)	none (no result: DNMT1 block, Rpn11 block, Scp1 inh, STEP inh)
O=C(Nc1cccc(S(=O)(=O)N2CCCC2)c1)c1ccc2c(c1)OCO2	DNMT1 block 95 | DNMT1 confirm inactive | DNMT1 interf inactive
O=C(O)CCc1ccc(S(=O)(=O)Nc2cc(C(F)(F)F)ccc2N2CCCC2)cc1	DNMT1 block 53 | DNMT1 interf DR inactive | DNMT1 confirm 76 | DNMT1 interf inactive
C=CCN(CC(=O)O)S(=O)(=O)c1ccccc1C(F)(F)F	none
C=CCn1c(=NC(=O)C2CC2)sc2cc(NC(C)=O)ccc21	none
c1ccc(-c2cc(-c3nnc4n3N=C(c3ccc5ccccc5c3)CS4)[nH]n2)cc1	DNMT1 block 55.4 | DNMT1 confirm inactive | DNMT1 interf inactive
COc1cc(S(=O)(=O)NCCOC23CC4CC(CC(C4)C2)C3)c(OC)cc1Cl	DNMT1 block 107 | DNMT1 confirm inactive | DNMT1 interf inactive
CCC1Oc2nc(SC)nnc2-c2ccccc2N1C(=O)c1ccccc1 (stereo unspecified)	DNMT1 block 54.2 | DNMT1 confirm inactive | DNMT1 interf inactive
CCc1ccc(NC(=O)c2noc3c2CCC3)cc1	DNMT1 block 79.7 | DNMT1 confirm inactive | DNMT1 interf inactive
COc1ccc(OC)c(S(=O)(=O)Oc2ccc(N)c3ccccc23)c1	none
O=C(N/N=C/c1ccccc1)c1n[nH]c2c1CCCC2	none
CC1(NC(=O)CCc2nc3sc4c(c3c(=O)[nH]2)CCCC4)CCS(=O)(=O)C1 (stereo unspecified)	DNMT1 block 54 (no result: Scp1 inh) | DNMT1 confirm inactive | DNMT1 interf inactive
CC1CCCCC1NC(=O)COC(=O)c1c2c(nc3ccccc13)/C(=C/c1ccco1)CC2 (stereo unspecified)	DNMT1 block 94.6, Scp1 inh 67.9 | DNMT1 confirm inactive | DNMT1 interf inactive
C=CCn1c(N)c(C(=O)OC(C)CC)c2nc3ccccc3nc21 (stereo unspecified)	DNMT1 block 70 | DNMT1 confirm inactive | DNMT1 interf inactive
CN1C=CC=C/C1=C1/N=C(c2ccccc2)OC1=O	none
O=C(NCCCN1CCCC1=O)c1cccc(S(=O)(=O)Nc2ccc(Br)cc2)c1	none
Nc1c(C(=O)C2CC2)sc2nc(-c3cccs3)cc(C(F)(F)F)c12	DNMT1 block 68 (not shown: Rpn11 block) | DNMT1 confirm inactive | DNMT1 interf 34
Cc1cc(-c2ccco2)c(C#N)c2nc3ccccc3n12	LMPTP block 73, DNMT1 block 69, Scp1 inh 66 | DNMT1 confirm inactive | DNMT1 interf inactive
OCC[C@@H]1C[C@@H](O)[C@H](O)[C@@]2(Cc3ccccc3O2)O1	none
CCc1noc(C)c1C(=O)OCC(=O)Nc1cccc(C)c1	DNMT1 block 77 | DNMT1 confirm inactive | DNMT1 interf inactive
C=CCn1c(SCC(=O)NC(=O)NCc2ccco2)nc2sc(CC)cc2c1=O	DNMT1 block 61.7 | DNMT1 confirm inactive | DNMT1 interf inactive
N=C(N)c1ccc(Cl)cc1	none
CC(=O)c1sc(N/N=C2\CC3CCC2(C)C3(C)C)nc1C (stereo unspecified)	none
CCOC(=O)CSc1nc(N)c(C#N)c(-c2ccc(OCC)cc2)c1C#N	none
CN(C=[N+](C)C)c1cccc2c1C(=O)c1ccccc1C2=O	DNMT1 block 62 | DNMT1 confirm inactive | DNMT1 interf inactive
Nc1nnc(SCC(=O)Nc2cccc(S(N)(=O)=O)c2)s1	DNMT1 block 91.7 | DNMT1 confirm inactive | DNMT1 interf inactive
CCCCN(CCO)c1ncnc2sc(-c3ccccc3)cc12	none
O=S(=O)(NCc1cccc(C(F)(F)F)c1)NCc1ccccc1F	none
O=C(C1CC(=O)N(c2ccccc2)C1)N1CCN(c2ccccc2)CC1 (stereo unspecified)	none
Oc1ccc(N=Cc2ccc(-c3cccs3)s2)cc1	DNMT1 block 77, SUMO1-SIM PPI 68 | DNMT1 confirm inactive | DNMT1 interf inactive
O=C(Cn1cnnn1)OCC(=O)c1ccc(Cl)s1	DNMT1 block 58 | DNMT1 confirm inactive | DNMT1 interf inactive
Cc1nc(NCc2ccc3c(c2)OCO3)c2nnn(Cc3ccccc3)c2n1	DNMT1 block 54.8 | DNMT1 confirm inactive | DNMT1 interf inactive
O=C(O)c1nc(-c2ccccc2)c(C(=O)NC2CC2)[nH]1	none (no result: Scp1 inh)
CNNC(=O)C(=O)NNS(=O)(=O)c1ccccc1	none

Bioassay records (PubChem)
